Source: ChEMBL document CHEMBL5058577, “EUbOPEN Chemogenomics Library 2 (Multiplex)” (2022)

System: Fibroblast
Experiment: Multiplex assay against human fibroblast
Type: toxicity, cell-based
In short: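 Cells stained live at seeding with Hoechst33342, BioTracker Green Microtubule Cytoskeleton Dye, MitoTracker Red and Annexin V Alexa Fluor 680 were imaged on a CQ1 microscope at 37°C and 5% CO2 after compound addition. Their classification by CellPathfinder machine-learning gating ran from Hoechst high-intensity objects versus normal cells, to healthy, pyknosed or fragmented nuclei among normal cells, to mitotic or apoptotic among pyknosed cells. Tubulin, mitochondrial-mass and membrane-permeability phenotypes are per cents of healthy-nucleus cells.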

[1] = 12 h, 1 µM, compound concentration 1 uM, replicate 1
[2] = 12 h, 1 µM, compound concentration 1 uM, replicate 2
[3] = 12 h, 10 µM, compound concentration 10 uM, replicate 1
[4] = 12 h, 10 µM, compound concentration 10 uM, replicate 2
[5] = 24 h, 1 µM, compound concentration 1 uM, replicate 1
[6] = 24 h, 1 µM, compound concentration 1 uM, replicate 2
[7] = 24 h, 10 µM, compound concentration 10 uM, replicate 1
[8] = 24 h, 10 µM, compound concentration 10 uM, replicate 2
[9] = 48 h, 1 µM, compound concentration 1 uM, replicate 1
[10] = 48 h, 1 µM, compound concentration 1 uM, replicate 2
[11] = 48 h, 10 µM, compound concentration 10 uM, replicate 1
[12] = 48 h, 10 µM, compound concentration 10 uM, replicate 2

O=C(NCCO)c1cccc(-c2cc(Nc3ccc(OC(F)(F)F)cc3)ncn2)c1
Population Apoptotic (%) [1]: 46% | Population Fragmented Nuclei (%) [1]: 16% | Population Healthy Nuclei (%) [1]: 60% | Population Hoechst High Intensity Objects (%) [1]: 3% | Population Membrane Permeable-Phenotype (%) [1]: 1% | Population Mitochondria Different-Phenotype (%) [1]: 6% | Population Mitotic Cells (%) [1]: 53% | Population Normal (%) [1]: 96% | Population Pyknosed Nuclei (%) [1]: 24% | Population Tubulin-Different-Phenotype (%) [1]: 33% | Total Cell Count [1]: 130 | Population Apoptotic (%) [2]: 38% | Population Fragmented Nuclei (%) [2]: 29% | Population Healthy Nuclei (%) [2]: 46% | Population Hoechst High Intensity Objects (%) [2]: 4% | Population Membrane Permeable-Phenotype (%) [2]: 10% | Population Mitochondria Different-Phenotype (%) [2]: 8% | Population Mitotic Cells (%) [2]: 61% | Population Normal (%) [2]: 95% | Population Pyknosed Nuclei (%) [2]: 23% | Population Tubulin-Different-Phenotype (%) [2]: 46% | Total Cell Count [2]: 149 | Population Apoptotic (%) [3]: 37% | Population Fragmented Nuclei (%) [3]: 17% | Population Healthy Nuclei (%) [3]: 59% | Population Hoechst High Intensity Objects (%) [3]: 5% | Population Membrane Permeable-Phenotype (%) [3]: 0% | Population Mitochondria Different-Phenotype (%) [3]: 13% | Population Mitotic Cells (%) [3]: 62% | Population Normal (%) [3]: 94% | Population Pyknosed Nuclei (%) [3]: 22% | Population Tubulin-Different-Phenotype (%) [3]: 54% | Total Cell Count [3]: 185 | Population Apoptotic (%) [4]: 40% | Population Fragmented Nuclei (%) [4]: 22% | Population Healthy Nuclei (%) [4]: 36% | Population Hoechst High Intensity Objects (%) [4]: 10% | Population Membrane Permeable-Phenotype (%) [4]: 11% | Population Mitochondria Different-Phenotype (%) [4]: 11% | Population Mitotic Cells (%) [4]: 59% | Population Normal (%) [4]: 89% | Population Pyknosed Nuclei (%) [4]: 40% | Population Tubulin-Different-Phenotype (%) [4]: 79% | Total Cell Count [4]: 192 | Population Apoptotic (%) [5]: 56% | Population Fragmented Nuclei (%) [5]: 16% | Population Healthy Nuclei (%) [5]: 60% | Population Hoechst High Intensity Objects (%) [5]: 1% | Population Membrane Permeable-Phenotype (%) [5]: 2% | Population Mitochondria Different-Phenotype (%) [5]: 4% | Population Mitotic Cells (%) [5]: 43% | Population Normal (%) [5]: 98% | Population Pyknosed Nuclei (%) [5]: 22% | Population Tubulin-Different-Phenotype (%) [5]: 33% | Total Cell Count [5]: 135 | Population Apoptotic (%) [6]: 52% | Population Fragmented Nuclei (%) [6]: 24% | Population Healthy Nuclei (%) [6]: 50% | Population Hoechst High Intensity Objects (%) [6]: 2% | Population Membrane Permeable-Phenotype (%) [6]: 5% | Population Mitochondria Different-Phenotype (%) [6]: 5% | Population Mitotic Cells (%) [6]: 47% | Population Normal (%) [6]: 97% | Population Pyknosed Nuclei (%) [6]: 25% | Population Tubulin-Different-Phenotype (%) [6]: 42% | Total Cell Count [6]: 139 | Population Apoptotic (%) [7]: 50% | Population Fragmented Nuclei (%) [7]: 14% | Population Healthy Nuclei (%) [7]: 61% | Population Hoechst High Intensity Objects (%) [7]: 11% | Population Membrane Permeable-Phenotype (%) [7]: 1% | Population Mitochondria Different-Phenotype (%) [7]: 21% | Population Mitotic Cells (%) [7]: 50% | Population Normal (%) [7]: 88% | Population Pyknosed Nuclei (%) [7]: 24% | Population Tubulin-Different-Phenotype (%) [7]: 53% | Total Cell Count [7]: 175 | Population Apoptotic (%) [8]: 41% | Population Fragmented Nuclei (%) [8]: 30% | Population Healthy Nuclei (%) [8]: 36% | Population Hoechst High Intensity Objects (%) [8]: 7% | Population Membrane Permeable-Phenotype (%) [8]: 10% | Population Mitochondria Different-Phenotype (%) [8]: 25% | Population Mitotic Cells (%) [8]: 58% | Population Normal (%) [8]: 92% | Population Pyknosed Nuclei (%) [8]: 32% | Population Tubulin-Different-Phenotype (%) [8]: 84% | Total Cell Count [8]: 187 | Population Apoptotic (%) [9]: 82% | Population Fragmented Nuclei (%) [9]: 21% | Population Healthy Nuclei (%) [9]: 65% | Population Hoechst High Intensity Objects (%) [9]: 1% | Population Membrane Permeable-Phenotype (%) [9]: 3% | Population Mitochondria Different-Phenotype (%) [9]: 1% | Population Mitotic Cells (%) [9]: 17% | Population Normal (%) [9]: 98% | Population Pyknosed Nuclei (%) [9]: 13% | Population Tubulin-Different-Phenotype (%) [9]: 28% | Total Cell Count [9]: 130 | Population Apoptotic (%) [10]: 45% | Population Fragmented Nuclei (%) [10]: 31% | Population Healthy Nuclei (%) [10]: 53% | Population Membrane Permeable-Phenotype (%) [10]: 6% | Population Mitochondria Different-Phenotype (%) [10]: 4% | Population Mitotic Cells (%) [10]: 54% | Population Pyknosed Nuclei (%) [10]: 14% | Population Tubulin-Different-Phenotype (%) [10]: 38% | Total Cell Count [10]: 156 | Population Apoptotic (%) [11]: 70% | Population Fragmented Nuclei (%) [11]: 35% | Population Healthy Nuclei (%) [11]: 51% | Population Hoechst High Intensity Objects (%) [11]: 13% | Population Membrane Permeable-Phenotype (%) [11]: 0% | Population Mitochondria Different-Phenotype (%) [11]: 26% | Population Mitotic Cells (%) [11]: 30% | Population Normal (%) [11]: 86% | Population Pyknosed Nuclei (%) [11]: 13% | Population Tubulin-Different-Phenotype (%) [11]: 64% | Total Cell Count [11]: 170 | Population Apoptotic (%) [12]: 76% | Population Fragmented Nuclei (%) [12]: 40% | Population Healthy Nuclei (%) [12]: 47% | Population Hoechst High Intensity Objects (%) [12]: 6% | Population Membrane Permeable-Phenotype (%) [12]: 13% | Population Mitochondria Different-Phenotype (%) [12]: 19% | Population Mitotic Cells (%) [12]: 23% | Population Normal (%) [12]: 93% | Population Pyknosed Nuclei (%) [12]: 11% | Population Tubulin-Different-Phenotype (%) [12]: 86% | Total Cell Count [12]: 198
